Reference: ChEMBL document CHEMBL1671664 (2009)
In brackets after ≈: the same amount, converted by molar mass. Activity calls are given as the source filed them. The calls are words filed in the database; no cut-off is given here.

Key:
[1] = Antimicrobial activity against qnrS-positive Salmonella enterica serovar Corvallis isolate s2017 harboring ParC QRDR mutant gene by agar dilution method; assay type: functional, Salmonella enterica subsp. enterica serovar Corvallis
[2] = Antimicrobial activity against qnrS-positive Salmonella enterica serovar Virginia isolate s2219 harboring ParC QRDR mutant gene by agar dilution method; assay type: functional, Salmonella enterica subsp. enterica serovar Virginia
[3] = system: Salmonella enterica subsp. enterica serovar Montevideo; assay: Drug uptake in qnrS-positive Salmonella enterica serovar Montevideo isolate s2209 harboring ParC QRDR mutant gene in presence of CCCP; assay type: functional
In short: (§1)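 Cell suspensions preincubated with 100 μM CCCP before substrate addition. Ciprofloxacin accumulation read by fluorescence (ex 311/em 447 nm), Hoechst 33342 by fluorescence (ex 355/[…]), at 10 min. Expressed relative to S. Typhimurium SL1344. Differences tested by Student t test (P < 0.05).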

[4] = Antimicrobial activity against qnrS-positive Salmonella enterica serovar Montevideo isolate s2944 harboring ParC QRDR mutant gene by agar dilution method; assay type: functional, Salmonella enterica subsp. enterica serovar Montevideo
Salmonella typhimurium [5] = assay: Antimicrobial activity against qnrS-positive Salmonella enterica serovar Typhimurium isolate s2425 harboring wild type ParC gene by agar dilution method; assay type: functional, Salmonella enterica subsp. enterica serovar Typhimurium
[6] = Antimicrobial activity against Salmonella enterica serovar Mbandaka isolate s2159 harboring ParC QRDR mutant gene by agar dilution method; assay type: functional, Salmonella enterica subsp. enterica serovar Mbandaka
[7] = Antimicrobial activity against Salmonella enterica serovar Stanley isolate s2043 harboring ParC QRDR mutant gene by agar dilution method; assay type: functional, Salmonella enterica subsp. enterica serovar Stanley
Salmonella typhimurium [8] = assay: Antimicrobial activity against Salmonella enterica serovar Typhimurium isolate s2878 harboring wild type ParC gene by agar dilution method; assay type: functional, Salmonella enterica subsp. enterica serovar Typhimurium
[9] = Antimicrobial activity against Salmonella enterica serovar Montevideo isolate s2317 harboring ParC QRDR mutant gene by agar dilution method; assay type: functional, Salmonella enterica subsp. enterica serovar Montevideo
[10] = Antimicrobial activity against qnrS-positive Salmonella enterica serovar Stanley isolate s2018 harboring ParC QRDR mutant gene by agar dilution method; assay type: functional, Salmonella enterica subsp. enterica serovar Stanley
[11] = Antimicrobial activity against qnrS-positive Salmonella enterica serovar Corvallis isolate s2052 harboring ParC QRDR mutant gene by agar dilution method; assay type: functional, Salmonella enterica subsp. enterica serovar Corvallis
[12] = Antimicrobial activity against qnrA-positive Salmonella enterica serovar Mbandaka isolate s2093 harboring ParC QRDR mutant gene by agar dilution method; assay type: functional, Salmonella enterica subsp. enterica serovar Mbandaka
[13] = Antimicrobial activity against qnrS-positive Salmonella enterica serovar Montevideo isolate s2209 harboring ParC QRDR mutant gene by agar dilution method; assay type: functional, Salmonella enterica subsp. enterica serovar Montevideo
[14] = Antimicrobial activity against Salmonella enterica serovar Braenderup isolate s2906 harboring ParC QRDR mutant gene by agar dilution method; assay type: functional, Salmonella enterica subsp. enterica serovar Braenderup
[15] = Antimicrobial activity against Salmonella enterica serovar Corvallis isolate s2064 harboring ParC QRDR mutant gene by agar dilution method; assay type: functional, Salmonella enterica subsp. enterica serovar Corvallis
Salmonella typhimurium [16] = assay: Antimicrobial activity against Salmonella enterica serovar Typhimurium isolate SL1344 harboring wild type ParC gene by agar dilution method; assay type: functional, Salmonella enterica subsp. enterica serovar Typhimurium
[17] = Antimicrobial activity against qnrS-positive Salmonella enterica serovar Braenderup isolate s2856 harboring ParC QRDR mutant gene by agar dilution method; assay type: functional, Salmonella enterica subsp. enterica serovar Braenderup
[18] = system: Salmonella enterica subsp. enterica serovar Mbandaka; assay: Drug uptake in qnrA-positive Salmonella enterica serovar Mbandaka isolate s2093 harboring ParC QRDR mutant gene in presence of CCCP; assay type: functional; in short: as §1
Salmonella typhimurium [19] = assay: Antimicrobial activity against qnrS-positive Salmonella enterica serovar Typhimurium isolate s2705 harboring wild type ParC gene by agar dilution method; assay type: functional, Salmonella enterica subsp. enterica serovar Typhimurium
Escherichia coli [20] = assay: Antimicrobial activity against Escherichia coli DH5[alpha] transformed with Salmonella enterica serovar Virginia isolate s2219 plasmid encoded qnrS and Parc QRDR Thre57Ser mutant gene by agar dilution method; assay type: functional
In short: (§2)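 E. coli DH5α transformed by electroporation with qnr-carrying plasmid DNA from donor Salmonella isolates; transformants selected on LB agar with 0.03 μg/ml ciprofloxacin, qnr confirmed by multiplex PCR. MICs to ciprofloxacin and nalidixic acid by agar dilution.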

Escherichia coli [21] = assay: Antimicrobial activity against Escherichia coli DH5[alpha] transformed with Salmonella enterica serovar Corvallis isolate s2052 plasmid encoded qnrS and Parc QRDR Thre57Ser mutant gene by agar dilution method; assay type: functional; in short: as §2
Escherichia coli [22] = assay: Antimicrobial activity against Escherichia coli DH5[alpha] transformed with Salmonella enterica serovar Corvallis isolate s2017 plasmid encoded qnrS and Parc QRDR Thre57Ser mutant gene by agar dilution method; assay type: functional; in short: as §2
Escherichia coli [23] = assay: Antimicrobial activity against Escherichia coli DH5[alpha] transformed with Salmonella enterica serovar Typhimurium isolate s2705 plasmid encoded qnrS and Parc gene by agar dilution method; assay type: functional; in short: as §2
Escherichia coli [24] = assay: Antimicrobial activity against Escherichia coli DH5[alpha] transformed with Salmonella enterica serovar Typhimurium isolate s2425 plasmid encoded qnrS and Parc gene by agar dilution method; assay type: functional; in short: as §2
Escherichia coli [25] = assay: Antimicrobial activity against Escherichia coli DH5[alpha] transformed with Salmonella enterica serovar Montevideo isolate s2944 plasmid encoded qnrS and Parc QRDR Thre57Ser mutant gene by agar dilution method; assay type: functional; in short: as §2
Escherichia coli [26] = assay: Antimicrobial activity against Escherichia coli DH5[alpha] transformed with Salmonella enterica serovar Montevideo isolate s2209 plasmid encoded qnrS and Parc QRDR Thre57Ser mutant gene by agar dilution method; assay type: functional; in short: as §2

SMILES | MIC [1] [µg/mL] | MIC [2] [µg/mL] | MIC [4] [µg/mL] | MIC (Salmonella typhimurium [5]) [µg/mL] | MIC [6] [µg/mL] | MIC [7] [µg/mL] | MIC (Salmonella typhimurium [8]) [µg/mL] | MIC [9] [µg/mL] | MIC [10] [µg/mL] | MIC [11] [µg/mL] | MIC [12] [µg/mL] | MIC [13] [µg/mL] | MIC [14] [µg/mL] | MIC [15] [µg/mL] | MIC (Salmonella typhimurium [16]) [µg/mL] | MIC [17] [µg/mL] | MIC (Salmonella typhimurium [19]) [µg/mL] | other results
O=C(O)c1cn(C2CC2)c2cc(N3CCNCC3)c(F)cc2c1=O [CIPROFLOXACIN] | 0.25 (≈ 0.754 µM) | 0.5 (≈ 1.51 µM) | 0.5 (≈ 1.51 µM) | 0.5 (≈ 1.51 µM) | 0.008 (≈ 0.0241 µM) | 0.015 (≈ 0.0453 µM) | 0.03 (≈ 0.0905 µM) | 0.015 (≈ 0.0453 µM) | 0.5 (≈ 1.51 µM) | 0.5 (≈ 1.51 µM) | 4 (≈ 12.1 µM) | 0.5 (≈ 1.51 µM) | 0.015 (≈ 0.0453 µM) | 0.015 (≈ 0.0453 µM) | 0.06 (≈ 0.181 µM) | 0.5 (≈ 1.51 µM) | 0.5 (≈ 1.51 µM) | Drug uptake [3]: inactive; Drug uptake [18]: inactive
C[C@H]1COc2c(N3CCN(C)CC3)c(F)cc3c(=O)c(C(=O)O)cn1c23.C[C@H]1COc2c(N3CCN(C)CC3)c(F)cc3c(=O)c(C(=O)O)cn1c23.O [LEVOFLOXACIN] | 1 | 1 | 1 | 1 | 0.06 | 0.06 | – | 0.06 | 1 | 0.5 | 1 | 1 | – | 0.06 | – | 1 | 1 | –
COc1c(N2C[C@@H]3CCCN[C@@H]3C2)c(F)cc2c(=O)c(C(=O)O)cn(C3CC3)c12 [MOXIFLOXACIN] | – | – | – | – | 0.125 (≈ 0.311 µM) | 0.06 (≈ 0.149 µM) | – | 0.06 (≈ 0.149 µM) | – | 2 (≈ 4.98 µM) | 0.5 (≈ 1.25 µM) | – | – | 0.06 (≈ 0.149 µM) | – | – | – | –
CCn1cc(C(=O)O)c(=O)c2ccc(C)nc21 [NALIDIXIC ACID] | 16 (≈ 68.9 µM) | 32 (≈ 138 µM) | 16 (≈ 68.9 µM) | 16 (≈ 68.9 µM) | 4 (≈ 17.2 µM) | 4 (≈ 17.2 µM) | 16 (≈ 68.9 µM) | 4 (≈ 17.2 µM) | 16 (≈ 68.9 µM) | 16 (≈ 68.9 µM) | 16 (≈ 68.9 µM) | 32 (≈ 138 µM) | 4 (≈ 17.2 µM) | 4 (≈ 17.2 µM) | 4 (≈ 17.2 µM) | 16 (≈ 68.9 µM) | 16 (≈ 68.9 µM) | MIC (Escherichia coli [20]): 8 µg/mL (≈ 34.4 µM); MIC (Escherichia coli [21]): 8 µg/mL (≈ 34.4 µM); MIC (Escherichia coli [22]): 8 µg/mL (≈ 34.4 µM); MIC (Escherichia coli [23]): 8 µg/mL (≈ 34.4 µM); MIC (Escherichia coli [24]): 8 µg/mL (≈ 34.4 µM); MIC (Escherichia coli [25]): 8 µg/mL (≈ 34.4 µM); MIC (Escherichia coli [26]): 8 µg/mL (≈ 34.4 µM)
CCn1cc(C(=O)O)c(=O)c2cc(F)c(N3CCNCC3)cc21 [NORFLOXACIN] | 2 (≈ 6.26 µM) | 2 (≈ 6.26 µM) | 2 (≈ 6.26 µM) | 2 (≈ 6.26 µM) | 0.125 (≈ 0.391 µM) | 0.125 (≈ 0.391 µM) | – | 0.125 (≈ 0.391 µM) | 2 (≈ 6.26 µM) | 1 (≈ 3.13 µM) | 16 (≈ 50.1 µM) | 2 (≈ 6.26 µM) | – | 0.06 (≈ 0.188 µM) | – | 2 (≈ 6.26 µM) | 2 (≈ 6.26 µM) | –
CC1COc2c(N3CCN(C)CC3)c(F)cc3c(=O)c(C(=O)O)cn1c23 (stereo unspecified) [OFLOXACIN] | 2 (≈ 5.53 µM) | 2 (≈ 5.53 µM) | 2 (≈ 5.53 µM) | 2 (≈ 5.53 µM) | 0.125 (≈ 0.346 µM) | 0.125 (≈ 0.346 µM) | – | 0.125 (≈ 0.346 µM) | 2 (≈ 5.53 µM) | 1 (≈ 2.77 µM) | 1 (≈ 2.77 µM) | 2 (≈ 5.53 µM) | – | 0.03 (≈ 0.083 µM) | – | 2 (≈ 5.53 µM) | 2 (≈ 5.53 µM) | –
